From ChEMBL document CHEMBL1147391, “Isolation of echinocystic acid-3-O-sulfate, a new triterpene, from Tetrapleura tetraptera, and evaluation of the mutagenic potential of molluscicidal extracts and isolates” (J Nat Prod, 1993)
Activity calls are given as the source filed them. No cut-off for these calls is given here.

Experiments:
Salmonella typhimurium [1] = test: Forward mutagenic activity in Salmonella Typhimurium […] assessed as mutant fraction at 1.25 mg/ml after 2 hrs in absence of rat S9 liver homogenate; type: toxicity, organism-based; conditions: salmonella enterica subsp. enterica serovar typhimurium
Summary of the method: (§1)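 Forward mutation assay in S. typhimurium TM677 carrying pKM101, with or without Aroclor 1254-induced rat liver S-9 (9000×g). Substance in DMSO incubated with bacteria 2 h at 37°, quenched with PBS and plated in triplicate with and without 8-azaguanine, then grown 48–60 h at 37°. Mutant fraction is the mean 8-azaguanine-resistant colony count over the mean count without 8-azaguanine, corrected for dilution.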

Salmonella typhimurium [2] = test: Bactericidal activity against Salmonella Typhimurium […] assessed as survival at 0.3125 mg/ml after 48 to 60 hrs in absence of rat S9 liver homogenate relative to control; type: functional, organism-based; conditions: Salmonella enterica subsp. enterica serovar Typhimurium
Summary of the method: (§2)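 TM677 (pKM101) exposed to test substance in DMSO with or without S-9 from livers of Aroclor 1254-pretreated rats, 2 h at 37°, quenched with PBS, centrifuged, diluted and plated in triplicate without 8-azaguanine. Colonies scored after 48–60 h at 37°. Survival is expressed relative to a DMSO-only control after correction for dilution.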

Salmonella typhimurium [3] = test: Forward mutagenic activity in Salmonella Typhimurium […] assessed as mutant fraction at 2.5 mg/ml after 2 hrs in presence of rat S9 liver homogenate; type: toxicity, organism-based; conditions: salmonella enterica subsp. enterica serovar typhimurium; summary of the method: as §1
Salmonella typhimurium [4] = test: Bactericidal activity against Salmonella Typhimurium […] assessed as survival at 5 mg/ml after 48 to 60 hrs in presence of rat S9 liver homogenate relative to control; type: functional, organism-based; conditions: Salmonella enterica subsp. enterica serovar Typhimurium, Liver S9 fraction; summary of the method: as §2
Salmonella typhimurium [5] = test: Bactericidal activity against Salmonella Typhimurium […] assessed as survival at 0.625 mg/ml after 48 to 60 hrs in presence of rat S9 liver homogenate relative to control; type: functional, organism-based; conditions: Salmonella enterica subsp. enterica serovar Typhimurium, Liver S9 fraction; summary of the method: as §2
Salmonella typhimurium [6] = test: Forward mutagenic activity in Salmonella Typhimurium […] assessed as mutant fraction at 0.3125 mg/ml after 2 hrs in absence of rat S9 liver homogenate; type: toxicity, organism-based; conditions: salmonella enterica subsp. enterica serovar typhimurium; summary of the method: as §1
Salmonella typhimurium [7] = test: Forward mutagenic activity in Salmonella Typhimurium […] assessed as mutant fraction at 0.625 mg/ml after 2 hrs in absence of rat S9 liver homogenate; type: toxicity, organism-based; conditions: salmonella enterica subsp. enterica serovar typhimurium; summary of the method: as §1
Biomphalaria glabrata [8] = test: Molluscicidal activity against Biomphalaria glabrata assessed as mortality at 15 ppm after 24 hrs; type: functional
Summary of the method: (§3)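 Lab-bred B. glabrata (about 12 mm shell diameter), five snails per test, tested in duplicate at 21–22°. Samples dissolved in MeOH and diluted in dechlorinated tap water, final MeOH ≤1% v/v. Snails immersed 24 h, rinsed, then held 24 h in clean water. Death means no heartbeat under a dissecting microscope. Negative control was 1% MeOH.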

Salmonella typhimurium [9] = test: Forward mutagenic activity in Salmonella Typhimurium […] assessed as mutant fraction at 5 mg/ml after 2 hrs in presence of rat S9 liver homogenate; type: toxicity, organism-based; conditions: salmonella enterica subsp. enterica serovar typhimurium; summary of the method: as §1
Salmonella typhimurium [10] = test: Bactericidal activity against Salmonella Typhimurium […] assessed as survival at 0.625 mg/ml after 48 to 60 hrs in absence of rat S9 liver homogenate relative to control; type: functional, organism-based; conditions: Salmonella enterica subsp. enterica serovar Typhimurium; summary of the method: as §2
Salmonella typhimurium [11] = test: Bactericidal activity against Salmonella Typhimurium […] assessed as survival at 0.3125 mg/ml after 48 to 60 hrs in presence of rat S9 liver homogenate relative to control; type: functional, organism-based; conditions: Salmonella enterica subsp. enterica serovar Typhimurium, Liver S9 fraction; summary of the method: as §2
Salmonella typhimurium [12] = test: Bactericidal activity against Salmonella Typhimurium […] assessed as survival at 2.5 mg/ml after 48 to 60 hrs in absence of rat S9 liver homogenate relative to control; type: functional, organism-based; conditions: Salmonella enterica subsp. enterica serovar Typhimurium; summary of the method: as §2
Salmonella typhimurium [13] = test: Forward mutagenic activity in Salmonella Typhimurium […] assessed as mutant fraction at 0.3125 mg/ml after 2 hrs in presence of rat S9 liver homogenate; type: toxicity, organism-based; conditions: salmonella enterica subsp. enterica serovar typhimurium; summary of the method: as §1
Salmonella typhimurium [14] = test: Bactericidal activity against Salmonella Typhimurium […] assessed as survival at 5 mg/ml after 48 to 60 hrs in absence of rat S9 liver homogenate relative to control; type: functional, organism-based; conditions: Salmonella enterica subsp. enterica serovar Typhimurium; summary of the method: as §2
Salmonella typhimurium [15] = test: Forward mutagenic activity in Salmonella Typhimurium […] assessed as mutant fraction at 5 mg/ml after 2 hrs in absence of rat S9 liver homogenate; type: toxicity, organism-based; conditions: salmonella enterica subsp. enterica serovar typhimurium; summary of the method: as §1
Salmonella typhimurium [16] = test: Bactericidal activity against Salmonella Typhimurium […] assessed as survival at 2.5 mg/ml after 48 to 60 hrs in presence of rat S9 liver homogenate relative to control; type: functional, organism-based; conditions: Salmonella enterica subsp. enterica serovar Typhimurium, Liver S9 fraction; summary of the method: as §2
Salmonella typhimurium [17] = test: Forward mutagenic activity in Salmonella Typhimurium […] assessed as mutant fraction at 1.25 mg/ml after 2 hrs in presence of rat S9 liver homogenate; type: toxicity, organism-based; conditions: salmonella enterica subsp. enterica serovar typhimurium; summary of the method: as §1
Salmonella typhimurium [18] = test: Forward mutagenic activity in Salmonella Typhimurium […] assessed as mutant fraction at 2.5 mg/ml after 2 hrs in absence of rat S9 liver homogenate; type: toxicity, organism-based; conditions: salmonella enterica subsp. enterica serovar typhimurium; summary of the method: as §1
Salmonella typhimurium [19] = test: Bactericidal activity against Salmonella Typhimurium […] assessed as survival at 1.25 mg/ml after 48 to 60 hrs in absence of rat S9 liver homogenate relative to control; type: functional, organism-based; conditions: Salmonella enterica subsp. enterica serovar Typhimurium; summary of the method: as §2
Salmonella typhimurium [20] = test: Forward mutagenic activity in Salmonella Typhimurium […] assessed as mutant fraction at 0.625 mg/ml after 2 hrs in presence of rat S9 liver homogenate; type: toxicity, organism-based; conditions: salmonella enterica subsp. enterica serovar typhimurium; summary of the method: as §1
Salmonella typhimurium [21] = test: Bactericidal activity against Salmonella Typhimurium […] assessed as survival at 1.25 mg/ml after 48 to 60 hrs in presence of rat S9 liver homogenate relative to control; type: functional, organism-based; conditions: Salmonella enterica subsp. enterica serovar Typhimurium, Liver S9 fraction; summary of the method: as §2
Biomphalaria glabrata [22] = test: Molluscicidal activity against Biomphalaria glabrata assessed as mortality at 1.25 ppm after 24 hrs; type: functional; summary of the method: as §3
Salmonella typhimurium [23] = test: Bactericidal activity against Salmonella Typhimurium […] assessed as survival at 5.8 mg/ml after 48 to 60 hrs in absence of rat S9 liver homogenate; type: functional, organism-based; conditions: Salmonella enterica subsp. enterica serovar Typhimurium
Summary of the method: (§4)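 Forward mutation assay in S. typhimurium TM677 carrying plasmid pKM101, without S-9. Bacteria were mixed with MEM, test substance added in DMSO, and incubated 2 h at 37°. The mix was quenched with PBS, pelleted, diluted and plated in triplicate without 8-azaguanine. Colonies were counted after 48–60 h at 37°. Survival was dilution-corrected and taken relative to a DMSO-only control.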

Salmonella typhimurium [24] = test: Bactericidal activity against Salmonella Typhimurium […] assessed as survival at 50 mg/ml after 48 to 60 hrs in presence of rat S9 liver homogenate; type: functional, organism-based; conditions: Salmonella enterica subsp. enterica serovar Typhimurium, Liver S9 fraction
Summary of the method: (§5)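 TM677 (pKM101) forward mutation assay run with a 9000×g liver supernatant (S-9) from Aroclor 1254-pretreated rats. Test substance was added in DMSO and incubated 2 h at 37°, then quenched with PBS. Cells were pelleted, diluted and plated in triplicate without 8-azaguanine, and colonies counted after 48–60 h at 37°. Survival was dilution-corrected and taken relative to a DMSO solvent control.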

Salmonella typhimurium [25] = test: Bactericidal activity against Salmonella Typhimurium […] assessed as survival at 0.058 mg/ml after 48 to 60 hrs in absence of rat S9 liver homogenate; type: functional, organism-based; conditions: Salmonella enterica subsp. enterica serovar Typhimurium; summary of the method: as §4
Salmonella typhimurium [26] = test: Bactericidal activity against Salmonella Typhimurium […] assessed as survival at 0.5 mg/ml after 48 to 60 hrs in presence of rat S9 liver homogenate; type: functional, organism-based; conditions: Salmonella enterica subsp. enterica serovar Typhimurium, Liver S9 fraction; summary of the method: as §5
Biomphalaria glabrata [27] = test: Molluscicidal activity against Biomphalaria glabrata assessed as mortality at 20 ppm after 24 hrs; type: functional; summary of the method: as §3
Salmonella typhimurium [28] = test: Bactericidal activity against Salmonella Typhimurium […] assessed as survival at 0.58 mg/ml after 48 to 60 hrs in absence of rat S9 liver homogenate; type: functional, organism-based; conditions: Salmonella enterica subsp. enterica serovar Typhimurium; summary of the method: as §4

## CC(=O)N[C@H]1[C@H](O[C@H]2CC[C@]3(C)[C@H]4CC=C5[C@H]6CC(C)(C)CC[C@]6(C(=O)O)[C@H](O)C[C@@]5(C)[C@]4(C)CC[C@H]3C2(C)C)O[C@H](CO)[C@@H](O)[C@@H]1O
Salmonella typhimurium [1]
  Activity: 5.4
Salmonella typhimurium [2]
  Activity: 100%
Salmonella typhimurium [3]
  Activity: 2.9
Salmonella typhimurium [4]
  Activity: 100%
Salmonella typhimurium [5]
  Activity: 100%
Salmonella typhimurium [6]
  Activity: 4.9
Salmonella typhimurium [7]
  Activity: 5.4
Biomphalaria glabrata [8]
  Activity: 100%
Salmonella typhimurium [9]
  Activity: 4.6
Salmonella typhimurium [10]
  Activity: 100%
Salmonella typhimurium [11]
  Activity: 100%
Salmonella typhimurium [12]
  Activity: 100%
Salmonella typhimurium [13]
  Activity: 3.2
Salmonella typhimurium [14]
  Activity: 100%
Salmonella typhimurium [15]
  Activity: 4.7
Salmonella typhimurium [16]
  Activity: 100%
Salmonella typhimurium [17]
  Activity: 2.6
Salmonella typhimurium [18]
  Activity: 4.7
Salmonella typhimurium [19]
  Activity: 100%
Salmonella typhimurium [20]
  Activity: 3.1
Salmonella typhimurium [21]
  Activity: 200%

## CC(=O)N[C@H]1[C@H](O[C@H]2CC[C@]3(C)[C@H]4CC=C5[C@H]6CC(C)(C)CC[C@]6(C(=O)O)CC[C@@]5(C)[C@]4(C)CC[C@H]3C2(C)C)O[C@H](CO)[C@@H](O)[C@@H]1O [ARIDANIN]
Salmonella typhimurium [1]
  Activity: 4.1
Salmonella typhimurium [2]
  Activity: 89%
Salmonella typhimurium [3]
  Activity: 2.8
Salmonella typhimurium [4]
  Activity: 100%
Salmonella typhimurium [5]
  Activity: 100%
Salmonella typhimurium [6]
  Activity: 4.5
Salmonella typhimurium [7]
  Activity: 5.6
Salmonella typhimurium [9]
  Activity: 4
Salmonella typhimurium [10]
  Activity: 98%
Salmonella typhimurium [11]
  Activity: 100%
Salmonella typhimurium [12]
  Activity: 100%
Salmonella typhimurium [13]
  Activity: 2.5
Biomphalaria glabrata [22]
  Activity: 100%
Salmonella typhimurium [14]
  Activity: 100%
Salmonella typhimurium [15]
  Activity: 4.2
Salmonella typhimurium [16]
  Activity: 100%
Salmonella typhimurium [17]
  Activity: 3.2
Salmonella typhimurium [18]
  Activity: 3.3
Salmonella typhimurium [19]
  Activity: 100%
Salmonella typhimurium [20]
  Activity: 2.9
Salmonella typhimurium [21]
  Activity: 100%

## CC1(C)CC[C@]2(C(=O)O)[C@H](O)C[C@]3(C)C(=CC[C@@H]4[C@@]5(C)CC[C@H](OS(=O)(=O)O)C(C)(C)[C@@H]5CC[C@]43C)[C@H]2C1
Salmonella typhimurium [4]
  Activity: inactive
Salmonella typhimurium [23]
  Activity: inactive
Salmonella typhimurium [24]
  Activity: inactive
Salmonella typhimurium [25]
  Activity: inactive
Salmonella typhimurium [26]
  Activity: inactive
Biomphalaria glabrata [27]
  Activity: Non-toxic
Salmonella typhimurium [28]
  Activity: inactive

## CC(=O)N[C@H]1[C@H](O[C@H]2CC[C@]3(C)[C@H]4CC=C5[C@H]6CC(C)(C)CC[C@]6(C(=O)O)CC[C@@]5(C)[C@]4(C)CC[C@H]3C2(C)C)O[C@H](CO[C@@H]2O[C@H](CO)[C@@H](O)[C@H](O)[C@H]2O)[C@@H](O)[C@@H]1O
Salmonella typhimurium [1]
  Activity: 4
Salmonella typhimurium [2]
  Activity: 100%
Salmonella typhimurium [6]
  Activity: 4.1
Salmonella typhimurium [7]
  Activity: 4.2
Salmonella typhimurium [10]
  Activity: 100%
Salmonella typhimurium [12]
  Activity: 100%
Biomphalaria glabrata [27]
  Activity: 100%
Salmonella typhimurium [14]
  Activity: 100%
Salmonella typhimurium [15]
  Activity: 5
Salmonella typhimurium [18]
  Activity: 3.1
Salmonella typhimurium [19]
  Activity: 100%
